# Source: PubChem (several laboratories)
# Wee1 stabilizer: inhibitors of human Wee1 degradation | P30291 | HeLa Luc-Wee1K328M stability, luciferase luminescence; 100% = proteasome inhibitor MG132 effect | reporter increase, % at 5 µM | 220,000 compounds, 1.2% hits | AID 1321;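 active = activation above the mean of all tested compounds plus 3 SD, set per screening run, cut at about 8.8% in these data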;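 note: cells exposed to compound for 20 h before luminescence read; 0% = DMSO alone and 100% = MG132 at 30 µM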
# Target sequence (P30291 whole entry K328M): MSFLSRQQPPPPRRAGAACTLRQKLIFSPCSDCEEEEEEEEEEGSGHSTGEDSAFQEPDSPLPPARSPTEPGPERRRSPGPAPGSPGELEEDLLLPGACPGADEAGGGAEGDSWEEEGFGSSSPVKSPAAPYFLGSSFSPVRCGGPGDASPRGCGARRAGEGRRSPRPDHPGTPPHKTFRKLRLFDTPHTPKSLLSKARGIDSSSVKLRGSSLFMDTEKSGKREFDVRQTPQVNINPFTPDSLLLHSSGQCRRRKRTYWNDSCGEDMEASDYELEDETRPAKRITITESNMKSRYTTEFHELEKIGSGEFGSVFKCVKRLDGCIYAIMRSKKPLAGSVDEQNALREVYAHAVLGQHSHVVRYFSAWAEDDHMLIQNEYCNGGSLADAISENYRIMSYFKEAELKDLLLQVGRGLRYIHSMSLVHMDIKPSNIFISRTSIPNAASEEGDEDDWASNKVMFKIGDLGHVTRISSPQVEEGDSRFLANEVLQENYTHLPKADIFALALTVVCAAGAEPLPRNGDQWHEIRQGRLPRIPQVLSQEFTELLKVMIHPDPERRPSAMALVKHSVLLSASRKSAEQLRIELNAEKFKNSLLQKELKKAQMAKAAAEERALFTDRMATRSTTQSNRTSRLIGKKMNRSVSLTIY
# RBBP9 inh: blocks human serine hydrolase RBBP9; recombinant RBBP9, FP-Rh probe fluorescence polarization; inhibition, % at 7.94 µM; 220,000 compounds, 0.2% hits;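 active = inhibition above the campaign mean of all tested compounds plus 3 SD, cut at about 14% in these data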;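 note: plate controls were DMSO wells with RBBP9 for no effect and wells lacking RBBP9 protein for full effect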
#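 Test system: recombinant human RBBP9; Timing: 30 min then 45 min, 25 °C; Detection: fluorescence polarization; Control set: RBBP9 with DMSO as uninhibited control, no-protein wells as full inhibition; Compound dosing: one concentration, 7.94 µM nominal, 0.794% DMSO; Probe or stimulus: FP-Rh activity-based probe, 375 nM before mixing.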
# PfM18AAP inh-1: blocks P. falciparum M18 aspartyl aminopeptidase | recombinant PfM18AAP, H-Glu-NHMec fluorogenic cleavage | inhibition, % at 7.35 µM | 290,000 compounds, 1.2% hits | AID 1822;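 active = inhibition above the campaign mean inhibition over all tested compounds plus 3 SD, cut at about 28% in these data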;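 note: 0% = plate median of test compound wells and 100% = 2 mM ZnCl2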
# zVAD death inh: blocks zVAD induced death of L929 cells | 220,000 compounds, 0.38% hits | AID 1377 | L929 zVAD necroptosis rescue, ATP luminescence, 24 h; with zVAD 60 µM | viability rescue, % at 10 µM;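 active = activation, scaled between plate controls, above about 75%, limit read from the data; inactive = activation under that limit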;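 note: 0% = zVAD with DMSO and 100% = DMSO alone without zVAD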
# p97 ATPase inh: human p97 ATPase inhibition; inhibition, % at 8 µM; P55072; recombinant p97 ATPase, Kinase-Glo ATP luminescence, 3 h; AID 1481; 220,000 compounds, 0.42% hits; in the data active = inhibition above about 15%;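 note: 0% = DMSO vehicle and 100% = wells lacking enzyme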
# TNF death inh: inhibitors of TNF-alpha induced necroptosis in Jurkat FADD-/- cells; Jurkat FADD-/- TNF necroptosis rescue, ATP luminescence, 24 h; 0 = TNF only, 100 = no-TNF cells; activation (protection from cell death), % at 10 µM; 220,000 compounds, 0.068% hits; AID 463075;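 active = activation, meaning protection from cell death, of at least 50% relative to plate controls; inactive = activation below 50%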;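 note: necroptosis triggered by 40 ng/mL TNF-alpha added together with compound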
# PfM18AAP inh-2: PfM18AAP inhibition, confirmation. recombinant PfM18AAP, H-Glu-NHMec fluorogenic cleavage. AID 2170. 2,400 compounds, 28% hits. shares compounds with PfM18AAP inh-1. inhibition, % at 7.35 µM;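 active = mean inhibition over replicate wells above the hit cutoff set for the earlier primary screen, cut at about 29% in these data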;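 note: 0% = median of test compound wells and 100% = 2 mM ZnCl2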
# CTSL1 confirm: Cathepsin L (human) inhibition, confirmation; shares compounds with PfM18AAP inh-1; purified cathepsin L1, Z-Leu-Arg-MCA fluorescence; inhibition, % at 5.96 µM; 2,400 tested, under 10 active; AID 2178;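 active = average inhibition across replicates above the hit cutoff set in the earlier primary screen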;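 note: 0% = median of test compound wells and 100% = Z-Phe-Ala-diazomethylketone 1 µM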
# * = called active by the depositor; x = not tested or not shown. Most compounds without a hit are left out; they make up all but 2.7% or so of the library.
SMILES,Wee1 stabilizer,RBBP9 inh,PfM18AAP inh-1,zVAD death inh,p97 ATPase inh,TNF death inh,PfM18AAP inh-2,CTSL1 confirm
C=C1CCC[C@]2(C)C[C@H]3OC(=O)C(CNCCN(CC)CC)[C@H]3CC12 (some centres undefined),x,x,17.1,x,x,x,x,x
O=C(Nc1ccncc1)Nc1ccc(Cl)cc1,x,x,-3.3,x,x,x,x,x
Cc1ccc(NC(=O)NNC(=O)c2ccccc2)cc1,3.5,-8.7,16.3,2.2,0.9,1.7,x,x
CCCC(C)c1nnc(NC(=O)C2CC(=O)N(CCc3ccc(F)cc3)C2)s1 (centres undefined),x,x,40.6*,x,x,x,-8.5,-0.1
COc1cc(CNc2ccc(CNc3ncn[nH]3)cc2)cc(Cl)c1OCc1ccccc1,-1.8,-2.4,34.2*,-0.9,-0.8,-3.9,-41.3,0.7
COC(=O)c1ccccc1NC(=O)C/C(C)=N/NC(=O)CC#N,-5.1,1.7,37.8*,2.5,6.2,0.3,-47.2,5.8
O=C(Cn1cnc([N+](=O)[O-])n1)c1ccc(O)c(O)c1,x,x,38.1*,x,x,x,13.6,-0.3
O=C(CCc1nnc2ccc(NCc3ccco3)nn12)Nc1ccccc1F,x,x,48.5*,x,x,x,-20.8,-1.2
O=C(NC(=S)Nc1ccccc1Cl)c1csnn1,4.1,8.9,2.8,0.0,4.1,-2.1,x,x
O=S(=O)(NCc1cn2ccccc2n1)c1ccccc1F,0.0,-6.8,0.8,-0.5,7.3,2.8,x,x
COc1ccccc1CNS(=O)(=O)N(C)C,-2.5,-7.1,1.5,1.5,2.6,-0.3,x,x
CC(OC(=O)CNC(=O)C12CC3CC(CC(C3)C1)C2)C(=O)Nc1ncc(Cl)cc1Cl (centres undefined),-1.3,-1.7,3.2,1.4,4.2,-2.5,x,x
COc1ccc(/C=N/Nc2ncnc3c2[nH]c2ccccc23)c(OC)c1OC,3.7,-6.5,35.9*,70.1,-3.7,4.0,-27.6,5.4
Cc1cccc(C(=O)NC2CCN(C(=O)NCc3ccccc3)CC2)c1,x,x,2.5,x,x,x,x,x
O=C(Nc1nccs1)c1ccc(N2C(=O)C3CCCCC3C2=O)cc1 (centres undefined),-0.4,-3.2,5.4,1.0,2.0,2.6,x,x
O=C(CSc1nnc(-c2ccccc2)o1)Nn1cnnc1,0.8,3.5,72.1*,0.8,-3.2,2.6,72.6*,1.0
COc1ccccc1NS(=O)(=O)c1cc(NC(=O)C2CC2)ccc1N1CCOCC1,0.8,-16.8,42.0*,-1.1,-2.9,2.7,-26.9,0.7
O=C(O)c1ccc(Cn2cc(/C=C\[N+](=O)[O-])c3ccccc32)o1,x,x,39.3*,x,x,x,-29.2,-3.8
O=C(O)c1ccccc1C(=O)Nn1cnnc1,x,x,37.5*,x,x,x,35.9*,-2.5
Cc1nc2ccccn2c1-c1ccnc(=S)[nH]1,4.3,1.1,37.0*,46.2,8.9,-2.1,13.2,1.6
O=C(CSc1ncn[nH]1)c1cccc([N+](=O)[O-])c1,1.4,-9.2,43.3*,-0.1,-4.3,0.7,38.0*,-2.3
CCc1nnc(NC(=O)CSc2nnc(CNC(=O)c3ccc(OC)c(OC)c3)o2)s1,-3.1,-2.2,41.8*,0.8,-1.0,-0.2,-24.6,-3.5
N#CCNC1CC(=O)N(c2ccccc2)C1=O (centres undefined),x,x,2.5,x,x,x,x,x
Cc1cc(C)cc(Nc2ccc(C(=O)O)cc2[N+](=O)[O-])c1,x,x,5.0,x,x,x,x,x
Cc1cc(C)cc(NC(=O)N2CCCN(Cc3c(F)cccc3Cl)CC2)c1,0.5,7.5,-1.1,1.2,0.4,5.3,x,x
SMILES,Wee1 stabilizer,RBBP9 inh,PfM18AAP inh-1,zVAD death inh,p97 ATPase inh,TNF death inh,PfM18AAP inh-2,CTSL1 confirm
O=C(NC(=S)NNS(=O)(=O)c1ccccc1)c1ccc([N+](=O)[O-])cc1,-2.8,-0.6,50.3*,-0.3,6.3,0.7,-9.1,4.2
Nc1ccccc1Nc1cc(-c2ccccc2)nn1-c1ccccc1,-1.3,2.2,5.3,-0.1,-0.1,0.9,x,x
CCOC(=O)NC(=O)C(/C=N/c1sccc1C(=O)OC)=C(\C)O,0.8,9.4,13.0,1.0,7.2,-3.7,x,x
O=C1c2ccccc2C(=O)N1CSc1ncccn1,-1.5,-10.6,45.7*,2.1,-4.5,0.0,-57.8,2.0
Cc1sc2ncn(CC(=O)NCC(=O)N3CCN(c4ccc(F)cc4)CC3)c(=O)c2c1C,x,x,3.6,x,x,x,x,x
COc1cc(Cn2nnc3ccccc32)cc(Br)c1O,x,x,2.3,x,x,x,x,x
S=C(NNc1nc(Nc2ccccc2)nc(N2CCCCC2)n1)NC1CCCCC1,2.8,-14.7,15.6,1.8,-1.3,0.7,x,x
COc1ccc(OC)c(N(CC(=O)Nc2cccnc2)S(=O)(=O)c2ccc(OC)c(OC)c2)c1,-0.2,-5.0,-2.8,-0.3,-1.0,0.0,x,x
O=C(C/C=N\OCc1ccc([N+](=O)[O-])cc1)Nc1ccccc1,-1.4,5.7,33.4*,1.0,0.5,1.8,-33.0,-1.3
CC1CCN(C(=O)CSc2nc3[nH]ncc3c(=O)[nH]2)CC1,-0.9,-0.6,33.1*,1.6,-0.9,0.4,-25.8,-7.1
N#CCC(=O)N/N=C/c1ccc(OCC(=O)Nc2ccc(F)cc2)cc1,-1.1,-18.6,42.3*,0.2,4.7,0.7,-45.4,3.5
Cc1[nH]c(=S)c(C#N)c(C)c1CCC#N,-1.7,-6.6,38.0*,0.8,-0.3,-0.1,37.2*,0.5
C/C(=C/c1oc2ccc(O)cc2c1[N+](=O)[O-])N(C)C,-0.2,-5.1,37.5*,-0.5,12.2,-3.8,-22.6,8.4
O=C(COc1ccccc1Cl)Nc1ccc(NC(=O)c2ccco2)cc1,x,x,2.7,x,x,x,x,x
O=C1c2ccccc2NC(c2ccc(O)c(O)c2)N1c1ccccc1Cl (centres undefined),x,x,57.1*,x,x,x,56.5*,-2.2
COC(=O)c1ccccc1NC(=O)CC#N,3.2,-0.4,-7.3,1.9,4.0,1.9,x,x
O=C(Cn1nnc(-c2ccc(Cl)cc2)n1)NC1CCN(Cc2ccccc2)CC1,-1.8,-6.5,-1.3,2.2,2.9,-5.1,x,x
Cn1ncc2c(NNC(=O)c3ccc(Cl)cc3Cl)ncnc21,1.8,9.4,40.9*,1.3,0.9,2.8,-2.0,0.5
COC(=O)c1ccc(NC2CC(=O)N(c3ccccc3C)C2=O)cc1 (centres undefined),3.2,-3.7,-4.9,0.0,-9.4,-0.4,x,x
CC1SC(=S)N(c2ccc(N(C)C)cc2)C1=O (centres undefined),x,x,32.8*,x,x,x,9.6,-1.2
O=C(CSc1ncn[nH]1)N1CCCCC1,-1.2,-7.8,44.9*,0.9,3.3,5.0,-11.4,4.9
O=C(COc1ccc(F)cc1)c1ccc2c(c1)CCCC2,-0.9,-8.6,-7.2,-0.4,-12.1,-3.1,x,x
